Experimental data collected from several papers.
Compare with care: the assays were run in different laboratories.
Matrix: plasma

COc1cc(C(=O)NC2CCN(C)CC2)c(F)cc1Nc1ncc(C(F)(F)F)c(Oc2cccc3c2C(=O)N(C)C3)n1  Vd/F (human; oral, 25 mg, single dose, patients): 331 L
C[C@@]1(c2cc(NC(=O)c3ccc(C#N)cn3)ccc2F)C=CSC(N)=N1  Vd/F (human; oral, 150 mg, single dose): 247 L
CCNCCCNC/C=C\CNCCCNCC  Vd (human; intravenous, 100 mg, patients, infusion): 1.17 L/kg
COc1ccc([C@@H]2CN(C(=O)[C@@H](O)CO)C[C@@]2(C)[C@@H](C)O)cc1OC1CN(c2ccc(C)cn2)C1  Vd/F (human; oral, 10 mg, single dose, healthy volunteers): 57.6 L
c1cnc2ccc(Nc3nc(NC4CC4)c4nc[nH]c4n3)cc2c1  Vd/F (human; oral, 50 mg/m², patients): 597 L
CO[C@H]1CC[C@H](N2C(=O)CNc3ncc(-c4ccc(C(C)(C)O)nc4)nc32)CC1  Vd/F (human; oral, 7.5 mg, patients): 235 L
Cc1cc(Nc2cc(N3CCN(C)CC3)nc(/C=C/c3ccccc3)n2)n[nH]1  Vd/F (human; oral, 350 mg/m², patients): 2340 L
CC(C)(Sc1ccncc1-c1ccc(C#N)c2ccccc12)C(=O)O  Vd/F (male human; oral, 5 mg, single dose, fasted, healthy volunteers): 419 L
